Data: ChEMBL document CHEMBL4622983, “Structure-Activity Relationship Studies of α-Ketoamides as Inhibitors of the Phospholipase A and Acyltransferase Enzyme Family” (J Med Chem, 2020)
Calls of active or inactive are those of the source. The rule behind the calls is not given here.

Columns and labels:
U2OS = test: Downregulation of N-palmitoylethanolamine level in human U2OS cells at 10 uM after 4 hrs by LC-MS/MS analysis; assay type: functional, cell-based
Method in brief: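 U2OS cells transfected with PLAAT2, PLAAT5 or empty vector (PEI, 1:5 plasmid/PEI). At 24 h, switched to serum-free medium with 10 μM compound (0.1% DMSO) or DMSO for 4 h at 37 °C. Pellets extracted with MTBE against deuterated internal standards. NAEs, 2-AG and free fatty acids quantified by LC–MS/MS, normalized to live cell count. Four biological replicates; one-way ANOVA.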

[1] = target: Cannabinoid receptor 1 (Homo sapiens) (UniProt P21554); test: Displacement of [3H]CP55940 from human CB1 receptor expressed in CHOK1 cell membranes at 10 uM by liquid scintillation spectrometry analysis; conditions: CHO-K1
Cannabinoid receptor 1 (Homo sapiens), sequence (P21554 whole entry): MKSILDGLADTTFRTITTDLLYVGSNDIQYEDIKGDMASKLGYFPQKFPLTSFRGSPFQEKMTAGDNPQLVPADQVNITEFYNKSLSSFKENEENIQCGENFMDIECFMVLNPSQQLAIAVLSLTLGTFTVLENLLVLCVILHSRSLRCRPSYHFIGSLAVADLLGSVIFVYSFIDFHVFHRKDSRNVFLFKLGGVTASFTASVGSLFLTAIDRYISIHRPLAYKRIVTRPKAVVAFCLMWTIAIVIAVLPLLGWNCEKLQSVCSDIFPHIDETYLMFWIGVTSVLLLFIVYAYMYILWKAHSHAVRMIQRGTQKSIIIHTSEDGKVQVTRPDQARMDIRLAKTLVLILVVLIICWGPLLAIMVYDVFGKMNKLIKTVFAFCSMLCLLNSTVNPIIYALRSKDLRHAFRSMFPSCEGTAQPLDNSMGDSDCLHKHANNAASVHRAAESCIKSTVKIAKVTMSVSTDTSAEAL
Method in brief: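 [3H]CP55940 displacement at human CB1 or CB2 receptors, single test concentration 10 μM. Result expressed as % radioligand displacement ± SD (N = 2, n = 2).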

Activity [1]: 49%
SMILES: O=C(CCCc1ccccc1)C(=O)NCCc1ccc(Oc2ccccc2)cc1
inhibition (U2OS): inactive
